Results taken from ChEMBL document CHEMBL2057101, “Fluorocyclines. 2. Optimization of the C-9 side-chain for antibacterial activity and oral efficacy” (J Med Chem, 2012).
Converted amounts (≈) assume the structure as drawn.

Assays:
[1] = tested on: Staphylococcus aureus; test: Antibacterial activity against tetracycline-susceptible Staphylococcus aureus ATCC 13709 Smith isolate SA100; format: functional
Procedure, shortened: (§1)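 Broth microdilution MIC following CLSI methods in cation-adjusted Mueller Hinton broth, prepared fresh and held at 4 °C before testing. Defibrinated horse blood added to the medium where appropriate. Runs accepted when quality control ranges for comparator antibiotics and ATCC QC strains were met.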

[2] = tested on: Staphylococcus aureus; test: Antibacterial activity against tetracycline-resistant Staphylococcus aureus isolate SA161 expressing TetM gene; format: functional; procedure, shortened: as §1
[3] = tested on: Staphylococcus aureus; test: Antibacterial activity against tetracycline-resistant Staphylococcus aureus isolate SA158 expressing TetK gene; format: functional
[4] = tested on: Streptococcus pneumoniae; test: Antibacterial activity against Streptococcus pneumoniae ATCC 49619 isolate 106; format: functional
Procedure, shortened: (§2)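 MIC by broth microdilution in liquid medium per CLSI, in cation-adjusted Mueller Hinton broth made fresh and held at 4 °C before testing. Horse blood (defibrinated) added to the medium where appropriate. Runs were accepted only when the comparator antibiotics and ATCC QC strains fell within their recommended ranges.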

[5] = tested on: Streptococcus pneumoniae; test: Antibacterial activity against tetracycline-resistant Streptococcus pneumoniae isolate 160 expressing tetM gene; format: functional
[6] = tested on: Escherichia coli; test: Antibacterial activity against Escherichia coli ATCC 25922 isolate 107; format: functional; procedure, shortened: as §2
[7] = tested on: Escherichia coli; test: Antibacterial activity against Escherichia coli isolate EC155 expressing tetA gene; format: functional; procedure, shortened: as §2
[8] = tested on: Klebsiella pneumoniae; test: Antibacterial activity against Klebsiella pneumoniae ATCC 13883; format: functional; procedure, shortened: as §2
[9] = tested on: Staphylococcus aureus; test: Antibacterial activity against Staphylococcus aureus ATCC 13709 infected in CD-1 mouse assessed as increase in survival at 3 mg/kg, iv administered as single dose 1 hr post infection measured after 48 hrs post infection; format: functional
Procedure, shortened: (§3)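 Mouse septicemia screen: S. aureus grown to log phase, diluted in 5% mucin to give 90% mortality within 48 h, inoculum 1.98 × 10⁶ CFU/mouse, 0.5 mL intraperitoneal into female CD-1 mice (18−20 g). Six mice per group. Single 30 mg/kg oral gavage or 3 mg/kg IV dose 1 h post infection. Infection controls received sterile water vehicle. Survival recorded at 48 h.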

[10] = tested on: Staphylococcus aureus; test: Antibacterial activity against Staphylococcus aureus ATCC 13709 infected in CD-1 mouse assessed as increase in survival at 30 mg/kg, po administered as single dose 1 hr post infection measured after 48 hrs post infection; format: functional; procedure, shortened: as §3
[11] = tested on: Staphylococcus aureus; test: Antibacterial activity against Staphylococcus aureus ATCC 13709 infected in po dosed CD-1 mouse assessed as increase in survival administered as single dose 1 hr post infection measured after 48 hrs post infection; format: functional; conditions: ATCC 13709, po, read-out: PD50
[12] = Oral bioavailability in rat; format: ADME, organism-based; conditions: in vivo
[13] = tested on: Staphylococcus aureus; test: Antibacterial activity against methicillin-resistant Staphylococcus aureus VL-137; format: functional; procedure, shortened: as §1
[14] = tested on: Streptococcus pneumoniae; test: Antibacterial activity against Streptococcus pneumoniae SPN160; format: functional; procedure, shortened: as §1
[15] = tested on: Haemophilus influenzae; test: Antibacterial activity against Haemophilus influenzae 551; format: functional; procedure, shortened: as §2
[16] = tested on: Streptococcus pyogenes; test: Antibacterial activity against Streptococcus pyogenes; format: functional; procedure, shortened: as §2
[17] = tested on: Moraxella catarrhalis; test: Antibacterial activity against Moraxella catarrhalis; format: functional; procedure, shortened: as §2
[18] = tested on: Acinetobacter baumannii; test: Antibacterial activity against Acinetobacter baumannii; format: functional; procedure, shortened: as §2
[19] = tested on: Staphylococcus aureus; test: Antibacterial activity against methicillin-resistant Staphylococcus aureus VL-137 infected in neutropenic Balb/c mouse assessed as reduction in lung CFU at 50 mg/kg, po administered 2 and 12 hrs post infection measured 24 hrs post treatment; format: functional
Procedure, shortened: (§4)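 Female Balb/c mice (18−20 g) made neutropenic with IP cyclophosphamide, 150 and 100 mg/kg on days −4 and −1. Intranasal infection under light anesthesia. Treatment at 2 and 12 h post infection, oral 50 mg/kg/dose or IV 10 mg/kg/dose, six mice per group. At 24 h lungs were homogenized and plated on TSA (37 °C, 5% CO₂, overnight). Read-out is CFU/g lung.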

[20] = tested on: Staphylococcus aureus; test: Antibacterial activity against methicillin-resistant Staphylococcus aureus VL-137 infected in neutropenic Balb/c mouse assessed as reduction in lung CFU at 10 mg/kg, iv administered 2 and 12 hrs post infection measured 24 hrs post treatment; format: functional; procedure, shortened: as §4
[21] = tested on: Streptococcus pneumoniae; test: Antibacterial activity against Streptococcus pneumoniae 1629 infected in immunocompetent CD-1 mouse infection model assessed as reduction in lung CFU at 30 mg/kg, po administered 5, 24 and 36 hrs post infection measured 48 hrs post treatment

Row | Structure (SMILES) | MIC [1] [µg/mL] | MIC [2] [µg/mL] | MIC [3] [µg/mL] | MIC [4] [µg/mL] | MIC [5] [µg/mL] | MIC [6] [µg/mL] | MIC [7] [µg/mL] | MIC [8] [µg/mL] | MIC50 [13] [µg/mL] | MIC90 [13] [µg/mL] | MIC50 [14] [µg/mL] | MIC90 [14] [µg/mL] | MIC50 [15] [µg/mL] | MIC90 [15] [µg/mL] | MIC50 [16] [µg/mL] | MIC90 [16] [µg/mL] | MIC50 [17] [µg/mL] | MIC90 [17] [µg/mL] | further results
1 | CN(C)[C@@H]1C(O)=C(C(N)=O)C(=O)[C@@]2(O)C(O)=C3C(=O)c4c(O)c(CNC(=O)CNC(C)(C)C)cc(F)c4C[C@H]3C[C@@H]12 | 16 (≈ 27.8 µM) | > 32 | 16 (≈ 27.8 µM) | 0.5 (≈ 0.87 µM) | 4 (≈ 6.96 µM) | 32 (≈ 55.7 µM) | > 32 | > 32 |  |  |  |  |  |  |  |  |  |  | 
2 | CN(C)[C@@H]1C(O)=C(C(N)=O)C(=O)[C@@]2(O)C(O)=C3C(=O)c4c(O)c(NC(=O)c5cccn5C)cc(F)c4C[C@H]3C[C@@H]12 | 0.25 (≈ 0.451 µM) | 0.5 (≈ 0.902 µM) | 0.5 (≈ 0.902 µM) | 8 (≈ 14.4 µM) | 8 (≈ 14.4 µM) | > 32 | > 32 | > 32 |  |  |  |  |  |  |  |  |  |  | 
3 | CN(C)[C@@H]1C(O)=C(C(N)=O)C(=O)[C@@]2(O)C(O)=C3C(=O)c4c(O)c(NC(=O)[C@@H]5C[C@@H](F)CN5C)cc(F)c4C[C@H]3C[C@@H]12 | 0.5 (≈ 0.867 µM) | 2 (≈ 3.47 µM) | 1 (≈ 1.73 µM) | 0.063 (≈ 0.109 µM) | 0.063 (≈ 0.109 µM) | 4 (≈ 6.94 µM) | > 32 | 8 (≈ 13.9 µM) |  |  |  |  |  |  |  |  |  |  | 
4 | CN(C)[C@@H]1C(O)=C(C(N)=O)C(=O)[C@@]2(O)C(O)=C3C(=O)c4c(O)c(NC(=O)[C@@H]5C[C@H](F)CN5C)cc(F)c4C[C@H]3C[C@@H]12 | 0.13 (≈ 0.225 µM) | 0.5 (≈ 0.867 µM) | 0.063 (≈ 0.109 µM) | 0.016 (≈ 0.0278 µM) | 0.016 (≈ 0.0278 µM) | 2 (≈ 3.47 µM) | > 32 | 16 (≈ 27.8 µM) |  |  |  |  |  |  |  |  |  |  | survival at 3 mg/kg [9]: 83%; survival at 30 mg/kg [10]: 33%
5 | COc1cccc(C(=O)Nc2cc(F)c3c(c2O)C(=O)C2=C(O)[C@]4(O)C(=O)C(C(N)=O)=C(O)[C@@H](N(C)C)[C@@H]4C[C@@H]2C3)c1 | 0.13 (≈ 0.224 µM) | 0.25 (≈ 0.43 µM) | 0.13 (≈ 0.224 µM) | > 32 | > 32 | > 32 | > 32 | > 32 |  |  |  |  |  |  |  |  |  |  | 
6 | CN(C)[C@@H]1C(O)=C(C(N)=O)C(=O)[C@@]2(O)C(O)=C3C(=O)c4c(O)c(NC(=O)[C@@H]5CCN5C)cc(F)c4C[C@H]3C[C@@H]12 | 0.016 (≈ 0.0294 µM) | 0.016 (≈ 0.0294 µM) | 0.016 (≈ 0.0294 µM) | 0.016 (≈ 0.0294 µM) | 0.016 (≈ 0.0294 µM) | 0.016 (≈ 0.0294 µM) | 1 (≈ 1.84 µM) | 0.063 (≈ 0.116 µM) | 0.031 (≈ 0.0569 µM) | 1 (≈ 1.84 µM) | 0.016 (≈ 0.0294 µM) | 0.016 (≈ 0.0294 µM) | 0.063 (≈ 0.116 µM) | 0.25 (≈ 0.459 µM) | 0.016 (≈ 0.0294 µM) | 0.016 (≈ 0.0294 µM) | 0.016 (≈ 0.0294 µM) | 0.016 (≈ 0.0294 µM) | survival at 3 mg/kg [9]: 100%; survival at 30 mg/kg [10]: 83%; ED50 [11]: 14.3 mg/kg; bioavailability [12]: 4.6%; MIC [14]: 0.016 µg/mL (≈ 0.0294 µM); MIC [16]: 0.016 µg/mL (≈ 0.0294 µM); MIC [17]: 0.016 µg/mL (≈ 0.0294 µM); MIC50 [18]: 0.13 µg/mL (≈ 0.239 µM); MIC90 [18]: 1 µg/mL (≈ 1.84 µM)
7 | C[C@H]1COc2c(N3CCN(C)CC3)c(F)cc3c(=O)c(C(=O)O)cn1c23.C[C@H]1COc2c(N3CCN(C)CC3)c(F)cc3c(=O)c(C(=O)O)cn1c23.O [LEVOFLOXACIN] |  |  |  |  |  |  |  |  | 16 | > 32 | 1 | 1 | 0.016 | 0.031 | 0.5 | 2 | 0.031 | 0.063 | MIC [15]: 0.016 µg/mL; MIC50 [18]: 4 µg/mL; MIC90 [18]: 32 µg/mL
8 | CN(C)[C@@H]1C(O)=C(C(N)=O)C(=O)[C@@]2(O)C(O)=C3C(=O)c4c(O)c(NC(=O)c5ccccc5)cc(F)c4C[C@H]3C[C@@H]12 | 0.25 (≈ 0.453 µM) | 0.25 (≈ 0.453 µM) | 0.5 (≈ 0.907 µM) | 16 (≈ 29 µM) | 16 (≈ 29 µM) | > 32 | > 32 | > 32 |  |  |  |  |  |  |  |  |  |  | 
9 | CC(=O)NC[C@H]1CN(c2ccc(N3CCOCC3)c(F)c2)C(=O)O1 [LINEZOLID] |  |  |  |  |  |  |  |  | 2 (≈ 5.93 µM) | 4 (≈ 11.9 µM) | 1 (≈ 2.96 µM) | 1 (≈ 2.96 µM) | 8 (≈ 23.7 µM) | 16 (≈ 47.4 µM) | 1 (≈ 2.96 µM) | 2 (≈ 5.93 µM) | 8 (≈ 23.7 µM) | 8 (≈ 23.7 µM) | MIC [15]: 8 µg/mL (≈ 23.7 µM); MIC [16]: 1 µg/mL (≈ 2.96 µM); log10CFU/g [19]: 2.46; log10CFU/g [20]: 1.29; log10CFU/g [21]: 3.56
